Consider two compounds from ChEMBL document CHEMBL4177764 (J Med Chem, 2018).

Active and inactive are the calls of the source. The calls are words filed in the database; no cut-off is given here.

What all share (type): cell-based
Assay [1] concerns the target T1, ALK tyrosine kinase receptor (Homo sapiens, UniProt Q9UM73). Kind of assay: Induction of ALK degradation in human KARPAS299 cells at 250 nM after 16 hrs in presence of ALK inhibitor LDK378 by immunoblot method.
Assay [2] has as its target T2, Aurora kinase A (Homo sapiens) (UniProt O14965).
T2 sequence (whole entry): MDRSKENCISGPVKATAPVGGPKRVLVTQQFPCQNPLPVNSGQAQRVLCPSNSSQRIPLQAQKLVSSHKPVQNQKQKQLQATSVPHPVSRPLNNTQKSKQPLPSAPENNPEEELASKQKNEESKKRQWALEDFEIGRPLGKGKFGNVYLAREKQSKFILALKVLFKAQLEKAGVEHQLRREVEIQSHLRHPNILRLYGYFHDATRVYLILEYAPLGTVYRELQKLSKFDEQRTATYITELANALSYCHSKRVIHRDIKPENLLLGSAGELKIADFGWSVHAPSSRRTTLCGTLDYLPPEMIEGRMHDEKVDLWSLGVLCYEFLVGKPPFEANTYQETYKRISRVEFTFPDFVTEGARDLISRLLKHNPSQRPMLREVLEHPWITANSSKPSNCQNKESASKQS
In words: Induction of aurora A degradation in human Kelly cells at 10 to 160 nM after 16 hrs by immunoblot method. The procedure, abridged: (§1)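 Kelly and CHLA20 neuroblastoma cells were treated with dose titrations for 16 h, then Aurora A was detected by immunoblot. CHLA20 cells were always co-treated with 125 nM tariquidar, an ABCB1 inhibitor.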

Assay [3] concerns the target T2, Aurora kinase A (Homo sapiens). Kind of assay: Induction of aurora A degradation in human CHLA20 cells at 10 to 160 nM after 16 hrs by immunoblot method. The method in brief:
as §1

Assay [4] shares this target. Kind of assay: Induction of aurora A degradation in human NCI-H3122 cells at 0.01 to 1 uM after 16 hrs by immunoblot method. The method in brief:
(§2)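 H3122 (EML4-ALK NSCLC) and Karpas 299 (NPM-ALK ALCL) cells were exposed to dose titrations for 16 h. ALK and Aurora A levels were then assessed by immunoblot.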

For assay [5] the target is unchanged. In words: Induction of aurora A degradation in human KARPAS299 cells at 0.01 to 1 uM after 16 hrs by immunoblot method. The method in brief:
as §2

Assay [6] addresses T1, ALK tyrosine kinase receptor. Kind of assay: Induction of ALK degradation in human Kelly cells at 100 nM after 16 hrs in presence of ALK inhibitor TAE684 by immunoblot method. The method in brief: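 Kelly cells were pre-treated for 2 h with DMSO, carfilzomib, MLN4924, pomalidomide, TAE684 or LDK378. Degrader treatment followed for 16 h, and ALK was read by immunoblot.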

In assay [7] the target is Ribosomal protein S6 kinase alpha-1 (Homo sapiens) (UniProt Q15418). In words: Induction of RPS6KA1 degradation in human Kelly cells at 10 to 160 nM after 16 hrs by immunoblot method.
For assay [8], the target named is T1, ALK tyrosine kinase receptor. Kind of assay: Induction of ALK degradation in human Kelly cells assessed as decrease in ALK phosphorylation at Y1507 at 250 nM after 6 to 48 hrs by immunoblot method.
Assay [9] shares this target. Kind of assay: Induction of ALK degradation in human CHLA20 cells assessed as decrease in ALK phosphorylation at Y1507 at 250 nM after 6 to 48 hrs in presence of ABCB1 inhibitor tariquidar by immunoblot method.
The target in assay [10] is Signal transducer and activator of transcription 3 (Homo sapiens) (UniProt P40763). Kind of assay: Inhibition of STAT3 phosphorylation at Y705 in human Kelly cells at 250 nM after 6 to 48 hrs by immunoblot method.
Assay [11] shares this target. Kind of assay: Inhibition of STAT3 phosphorylation at Y705 in human CHLA20 cells at 250 nM after 6 to 48 hrs in presence of ABCB1 inhibitor tariquidar by immunoblot method.

T1 sequence (Q9UM73 19-1620 limits assumed): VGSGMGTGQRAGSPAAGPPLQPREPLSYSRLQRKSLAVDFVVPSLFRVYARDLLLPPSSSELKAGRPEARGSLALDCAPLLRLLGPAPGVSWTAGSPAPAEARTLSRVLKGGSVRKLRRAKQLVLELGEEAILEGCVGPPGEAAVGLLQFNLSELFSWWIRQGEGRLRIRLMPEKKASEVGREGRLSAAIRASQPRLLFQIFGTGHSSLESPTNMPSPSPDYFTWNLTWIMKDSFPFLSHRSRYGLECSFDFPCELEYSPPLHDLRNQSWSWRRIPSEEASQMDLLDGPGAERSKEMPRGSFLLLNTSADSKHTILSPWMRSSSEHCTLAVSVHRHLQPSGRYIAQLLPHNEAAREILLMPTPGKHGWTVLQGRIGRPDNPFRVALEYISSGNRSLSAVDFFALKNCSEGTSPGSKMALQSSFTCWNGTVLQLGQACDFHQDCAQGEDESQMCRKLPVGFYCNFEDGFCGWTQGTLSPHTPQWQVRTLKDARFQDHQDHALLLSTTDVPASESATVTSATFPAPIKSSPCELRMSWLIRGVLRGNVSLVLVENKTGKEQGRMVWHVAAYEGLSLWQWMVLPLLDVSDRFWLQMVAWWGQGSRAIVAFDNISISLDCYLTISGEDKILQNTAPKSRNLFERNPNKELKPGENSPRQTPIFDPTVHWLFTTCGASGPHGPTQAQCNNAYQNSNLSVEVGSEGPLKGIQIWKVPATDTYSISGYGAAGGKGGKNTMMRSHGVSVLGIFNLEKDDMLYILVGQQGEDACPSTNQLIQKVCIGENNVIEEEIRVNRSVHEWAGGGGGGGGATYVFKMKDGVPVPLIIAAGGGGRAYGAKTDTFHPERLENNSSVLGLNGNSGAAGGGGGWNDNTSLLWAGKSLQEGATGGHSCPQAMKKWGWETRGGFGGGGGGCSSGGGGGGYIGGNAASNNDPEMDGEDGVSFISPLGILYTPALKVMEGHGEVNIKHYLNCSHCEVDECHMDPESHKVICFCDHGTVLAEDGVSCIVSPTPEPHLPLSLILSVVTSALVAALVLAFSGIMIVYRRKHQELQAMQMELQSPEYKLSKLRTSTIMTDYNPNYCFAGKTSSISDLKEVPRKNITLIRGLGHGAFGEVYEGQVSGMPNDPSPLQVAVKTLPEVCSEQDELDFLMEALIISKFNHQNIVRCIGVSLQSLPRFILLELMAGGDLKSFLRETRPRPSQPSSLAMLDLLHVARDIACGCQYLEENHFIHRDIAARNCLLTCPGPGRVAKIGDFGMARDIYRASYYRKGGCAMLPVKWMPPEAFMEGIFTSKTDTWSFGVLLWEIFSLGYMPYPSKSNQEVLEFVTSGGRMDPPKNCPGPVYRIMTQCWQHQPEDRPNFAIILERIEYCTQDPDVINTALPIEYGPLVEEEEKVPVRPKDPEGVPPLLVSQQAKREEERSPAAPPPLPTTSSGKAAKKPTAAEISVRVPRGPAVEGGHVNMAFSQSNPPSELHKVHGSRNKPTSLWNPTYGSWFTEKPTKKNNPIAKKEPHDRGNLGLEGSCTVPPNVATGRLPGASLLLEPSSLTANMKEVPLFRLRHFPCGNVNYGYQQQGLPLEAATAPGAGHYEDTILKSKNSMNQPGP
Ribosomal protein S6 kinase alpha-1 (Homo sapiens), sequence (Q15418 whole entry): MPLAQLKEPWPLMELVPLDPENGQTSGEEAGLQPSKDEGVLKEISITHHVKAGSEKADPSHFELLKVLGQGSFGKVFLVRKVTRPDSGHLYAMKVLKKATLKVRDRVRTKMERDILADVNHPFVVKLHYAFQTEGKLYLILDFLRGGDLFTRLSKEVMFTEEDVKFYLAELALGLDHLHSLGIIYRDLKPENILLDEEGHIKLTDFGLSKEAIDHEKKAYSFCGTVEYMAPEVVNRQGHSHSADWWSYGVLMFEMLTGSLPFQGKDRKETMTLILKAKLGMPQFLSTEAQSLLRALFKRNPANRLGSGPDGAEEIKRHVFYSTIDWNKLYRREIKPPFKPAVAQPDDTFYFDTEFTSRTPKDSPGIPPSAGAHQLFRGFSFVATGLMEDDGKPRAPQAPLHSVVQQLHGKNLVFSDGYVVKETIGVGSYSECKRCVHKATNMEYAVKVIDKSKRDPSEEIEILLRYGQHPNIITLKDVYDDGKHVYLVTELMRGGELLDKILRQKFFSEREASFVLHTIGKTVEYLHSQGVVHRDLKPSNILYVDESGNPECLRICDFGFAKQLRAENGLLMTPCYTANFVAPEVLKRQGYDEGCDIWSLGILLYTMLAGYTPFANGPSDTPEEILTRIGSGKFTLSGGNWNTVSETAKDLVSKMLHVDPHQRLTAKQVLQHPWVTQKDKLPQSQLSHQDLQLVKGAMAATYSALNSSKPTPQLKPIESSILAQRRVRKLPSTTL
Signal transducer and activator of transcription 3 (Homo sapiens), sequence (P40763 whole entry): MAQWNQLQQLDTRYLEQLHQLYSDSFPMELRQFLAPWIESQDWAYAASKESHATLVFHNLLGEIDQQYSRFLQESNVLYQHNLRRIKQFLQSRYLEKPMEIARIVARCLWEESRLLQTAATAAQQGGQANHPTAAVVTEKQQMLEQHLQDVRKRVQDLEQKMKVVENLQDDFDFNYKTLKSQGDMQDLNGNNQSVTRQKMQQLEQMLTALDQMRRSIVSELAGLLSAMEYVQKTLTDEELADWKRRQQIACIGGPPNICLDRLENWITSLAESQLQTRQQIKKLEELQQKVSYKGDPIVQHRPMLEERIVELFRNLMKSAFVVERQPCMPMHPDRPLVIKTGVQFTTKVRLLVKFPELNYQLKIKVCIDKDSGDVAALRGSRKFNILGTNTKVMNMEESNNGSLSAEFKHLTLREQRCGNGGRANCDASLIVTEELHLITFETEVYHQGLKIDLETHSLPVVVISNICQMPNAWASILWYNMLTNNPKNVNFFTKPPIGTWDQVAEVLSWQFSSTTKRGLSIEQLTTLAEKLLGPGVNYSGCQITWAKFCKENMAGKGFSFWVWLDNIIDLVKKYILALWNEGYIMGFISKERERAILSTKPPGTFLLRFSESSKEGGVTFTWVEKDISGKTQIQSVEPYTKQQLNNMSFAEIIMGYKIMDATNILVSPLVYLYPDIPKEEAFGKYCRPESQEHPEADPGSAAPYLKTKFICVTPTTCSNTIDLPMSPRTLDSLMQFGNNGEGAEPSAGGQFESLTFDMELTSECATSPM

As for `COc1cc(N2CCN(CCOCCOCCNC(=O)CNc3cccc4c3C(=O)N(C3CCC(=O)NC3=O)C4=O)CC2)ccc1Nc1ncc(Cl)c(Nc2ccccc2S(=O)(=O)C(C)C)n1` (centres undefined), the result in [1] and in assay [6] was inactive. Further, the outcome in [2], in assay [3], in [4], in [5] and in assay [7] was Active.
As for `Cc1cc(Nc2ncc(Cl)c(Nc3ccccc3S(=O)(=O)C(C)C)n2)c(OC(C)C)cc1C1CCN(CCOCCOCCNC(=O)CNc2cccc3c2C(=O)N(C2CCC(=O)NC2=O)C3=O)CC1` (centres undefined), the result in [1] and in assay [6] was inactive. The result in assay [8], in assay [9] and in assay [7] was Active. In addition, the inhibition result in assay [10] and in assay [11] was “Active” throughout.
